The nature of test [1]: Antiproliferative activity against human HCC827 cells at 10 uM after 72 hrs by MTS assay. In kind it is functional. (Tetrazolium assays rely on reduction of a dye to a coloured formazan, in cell work by metabolically active cells.)
The nature of test [2]: Antiproliferative activity against human Bel7402 cells at 10 uM after 72 hrs by MTS assay. In kind it is functional, Bel-7402.
For test [3], the system named is NCI-H1975. Nature of the test: Antiproliferative activity against human NCI-H1975 cells at 10 uM after 72 hrs by MTS assay. The format is functional. The procedure, abridged:
(§1)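 Single-concentration screen. Cells at 4 × 10^4 cells/ml, seeded and incubated overnight, then given 10 µM compound in DMSO for 72 h (37 °C, 5% CO2), with DMSO-only controls. MTS added for 4 h and A490 read. Percent inhibition = (1 − OD490 treated/OD490 control) × 100, from triplicate experiments.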

The nature of test [4]: Antiproliferative activity against human H460 cells at 10 uM after 72 hrs by MTS assay. The format is functional, NCI-H460.
Test [5] is described as follows: Antiproliferative activity against human SKBR3 cells at 10 uM after 72 hrs by MTS assay. The format is functional, SK-BR-3. Summed up: as §1
The subject of test [6] is A549. Briefly: Antiproliferative activity against human A549 cells at 10 uM after 72 hrs by MTS assay. The format is functional.
Test [7] can be described thus: Antiproliferative activity against human SGC7901 cells at 10 uM after 72 hrs by MTS assay. The format is functional, SGC-7901.
Test [8] deals with U-251. Briefly: Antiproliferative activity against human U251 cells at 10 uM after 72 hrs by MTS assay. The format is functional. The procedure, abridged:
as §1

A short description of test [9]: Antiproliferative activity against human PM8910 cells at 10 uM after 72 hrs by MTS assay. The format is functional.

20 compounds from ChEMBL document CHEMBL3352626, “Synthesis and biological evaluation of novel oxindole-based RTK inhibitors as anti-cancer agents” (Bioorg Med Chem, 2014) can be followed below.

`O=C1Nc2ncccc2/C1=C/c1ccc(N2CCN(C(=O)c3ccccc3)CC2)cc1`: the Activity in [1] is given as 21.77%; in [2], 17.58%; in [3], 35.62%; in test [4], 17.24%; in [5], 9.07%; in test [6] it was 10.59%. In addition, the Activity is given as 15.99% in test [7], 3.44% in test [8] and 13.74% in test [9].
With `CCn1c2ccccc2c2cc(/N=C3/C(=O)Nc4ccc(Cl)cc43)ccc21`, the Activity in [1] was 37.81%; in [2] it was 16.52%; in [3], 59.78%; in test [4], 30.28%; in test [5] it was 20.02%; in [6] it was 26.46%. Moreover, the figures for the Activity in [7], in [8] and in test [9] were 15.22%, 8.03% and 24.55%, respectively.
Regarding `O=C1Nc2ccccc2/C1=C/c1ccc(N2CCN(C(=O)c3ccccc3)CC2)cc1`, the Activity in test [1] was determined as 53.47%; in test [2] it was 30.87%; in [3] it was 42.39%; in test [4], 35.67%; in test [5] it was 27.26%; in [6], 23.47%. The Activity in test [7] stood at 23.7%; in test [8], 11.33%; in [9] it was 40.43%.
With `O=C1Nc2ccc(Cl)cc2/C1=N/c1ccc2[nH]ccc2c1`, the Activity in [1] is recorded as 20.17%; in test [2], 13.44%; in test [3], 21.92%; in test [4], 9.99%; in test [5] it was 11.83%; in test [6], -10.32%. In addition, the Activity is reported as 12.49% in [7], 26.95% in [8] and 10.94% in test [9].
Take `O=C1Nc2ccc(Cl)cc2/C1=N/NC(=O)c1ccco1`: the Activity in [1] is recorded as 7.22%; in [2], 12.57%; in [3] it was 27.45%; in [4] it was 17.15%; in [5] it was 23.68%; in test [6] it was 11.52%. Moreover, the results for the Activity in test [7], in test [8] and in test [9] were 10.02%, 12.52% and 15.69%, respectively.
In the case of `O=C1Nc2ccccc2/C1=C/c1ccc(N2CCOCC2)cc1`, the Activity amounted to 34.26% in [1]; 23.53% in test [2]; 28.96% in test [3]; 26.56% in test [4]; 11.93% in test [5]; 37.09% in test [6]. For the same compound, the Activity in test [7] is listed as 17.89%; in test [8], 1.92%; in test [9], 14.19%.
Regarding `CCOC(=O)c1ccc(/N=C2\C(=O)Nc3ccc(Cl)cc32)c(N2CCOCC2)n1`, the Activity was 18.58% in [1]; 8.58% in test [2]; 34.78% in [3]; 14.19% in [4]; 14.58% in test [5]; 24.53% in [6]. Further, the Activity in [7] is 2.89%; in test [8], 7.69%; in [9], 21.97%.
For `Cn1cc(/C=C2/C(=O)Nc3ncccc32)c2ccccc21`, the Activity is 37.21% in [1]; 24.47% in test [2]; 38.04% in test [3]; 19.17% in test [4]; 8.29% in [5]; 11.36% in [6]. Also, the Activity was 22.39% in [7], -0.65% in [8] and 22.23% in test [9].
Take `O=C1Nc2ccc(Cl)cc2/C1=N/c1ccc2nc(S)[nH]c2c1`: the Activity was 19.19% in test [1]; 10.23% in [2]; 26.56% in [3]; 5.31% in [4]; 8.27% in test [5]; 11.87% in test [6]. Moreover, the figures for the Activity in test [7], in [8] and in test [9] were 4.79%, -4.89% and 10.36%, respectively.
For the compound `O=C1Nc2ncccc2/C1=C/c1c[nH]c2ccccc12`, the Activity in [1] was found to be 7.27%; in [2], 18.98%; in test [3], 13.11%; in [4] it was 7.2%; in test [5] it was 2.64%; in [6] it was 5.4%. Moreover, the Activity in test [7] came out at 24.68%; in [8], 0.83%; in test [9] it was 3.22%.
In the case of `C=CC(=O)N1CCN(c2ccc(/C=C3\C(=O)Nc4ncccc43)cc2)CC1`, the Activity in test [1] was determined as 22.4%; in test [2] it was 12.29%; in test [3], 35.6%; in test [4], 7.69%; in test [5], 13.65%; in test [6], 25.1%. The Activity was 6.35% in [7], 12.58% in [8] and 19.94% in test [9].
For `O=C1Nc2ccc(Cl)cc2/C1=C/c1c[nH]c2ncccc12`, the Activity is 25.9% in test [1]; 34.51% in [2]; 48.72% in test [3]; 48.99% in test [4]; 10.07% in test [5]; 34.13% in test [6]. The Activity in [7] was determined as 31.4%; in test [8] it was 5.49%; in [9], 29.28%.
For the compound `O=C1Nc2ccc(Cl)cc2/C1=N/c1ccc2ncccc2c1`, the Activity in [1] was found to be 36.53%; in [2], 0.92%; in test [3] it was 48.22%; in test [4] it was 24.3%; in [5], 24.97%; in test [6], 33.82%. Further, the figures for the Activity in test [7], in test [8] and in test [9] were 11.48%, -1.16% and 17.04%, respectively.
Take `O=C1Nc2ccc(Cl)cc2/C1=N/NC(=O)c1ccc(N2CCOCC2)c([N+](=O)[O-])c1`: the Activity in [1] is listed as 3.85%; in [2], 0.27%; in test [3], 17.93%; in test [4] it was 7.06%; in [5], 11.88%; in test [6], 7.93%. In addition, the Activity in test [7] is on record as 0.54%; in test [8], -8.37%; in test [9], 8.98%.
As for `O=C1Nc2ncccc2/C1=C/c1ccccc1C(F)(F)F`, the Activity in test [1] amounted to 1.3%; in [2], 7.05%; in test [3], 31.12%; in test [4], 16.53%; in test [5] it was 5.96%; in test [6] it was 11.09%. Moreover, the Activity in test [7] was 13.97%; in test [8] it was -5.87%; in test [9], 29.66%.
As for `O=C1Nc2ccc(Cl)cc2/C1=N/c1ccc2cc[nH]c2c1`, the Activity was determined as 24.95% in test [1]; 5.59% in test [2]; 47.6% in [3]; 17.08% in test [4]; 14.03% in test [5]; 10.2% in [6]. For the same compound, the Activity is given as -0.27% in test [7], -5.47% in [8] and 11.93% in test [9].
`O=C1Nc2ncccc2/C1=C/c1ccc(N2CCOCC2)cc1`: the Activity is on record as 10.19% in test [1]; 9.16% in [2]; 9.21% in test [3]; 32.46% in test [4]; 2.52% in test [5]; 12.18% in test [6]. The figures for the Activity in test [7], in test [8] and in [9] were 21.38%, -3.95% and -1.48%, respectively.
Turning to `O=CN1CCN(c2ccc(/C=C3\C(=O)Nc4ncccc43)cc2)CC1`, the Activity in [1] was 14.61%; in test [2], 15.45%; in [3], 23.51%; in test [4], 13.68%; in test [5], 7.8%; in test [6], 0.14%. In addition, the Activity in test [7] is 9.66%; in [8], -12.2%; in test [9] it was 10.13%.
Regarding `CCOC(=O)c1ccc(/N=C2\C(=O)Nc3ccc(Cl)cc32)c(Nc2cc(OC)cc(OC)c2)c1`, the Activity in test [1] was determined as 41.43%; in test [2], 28.63%; in test [3], 65.83%; in [4], 57.08%; in [5], 41.17%; in test [6] it was 32.9%. Moreover, the Activity in test [7] was 64.74%; in test [8] it was 7.98%; in test [9], 42.24%.
For the compound `O=C1Nc2ncccc2/C1=C/c1ccc(N2CCN(C(=O)CCCl)CC2)cc1`, the Activity was found to be 13.18% in test [1]; 12.01% in test [2]; 17.66% in [3]; 7.98% in [4]; 10.56% in test [5]; 5.2% in test [6]. The Activity in test [7] is on record as 5.55%; in test [8], -2.81%; in test [9], 14.97%.
